An excerpt weighted towards active compounds, which were near 2.3% of everything screened.
MsrA act: bovine methionine sulfoxide reductase A activation | purified bovine MsrA, absorbance read-out | activation, % at 10.6 µM | 360,000 tested, 0.3% active | AID 602163; in the data active = activation above about 7.5%;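 also: 0% = vehicle and 100% = reference activator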
MsrA inh: bovine MsrA inhibition | 360,000 tested, 0.75% active | purified bovine MsrA, absorbance read-out | inhibition, % at 15.5 µM; in the data active = inhibition above about 4.5%;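 also: 0% = vehicle wells with enzyme and 100% = reference inhibitor wells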
MC4R antag cAMP: blocks human MC4R cAMP signaling; P32245; MC4R-expressing cells, MTII-stimulated cAMP, LANCE TR-FRET; inhibition, % at 6.5 µM; 360,000 tested, 0.48% active;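 active = inhibition above its plate's cutoff, the mean of tested wells on that plate plus 3 SD, cut at about 29% in these data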;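 also: 0% = Melanotan II alone and 100% = Melanotan II plus saturating MCL0020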
Target sequence (P32245 whole entry, looked up): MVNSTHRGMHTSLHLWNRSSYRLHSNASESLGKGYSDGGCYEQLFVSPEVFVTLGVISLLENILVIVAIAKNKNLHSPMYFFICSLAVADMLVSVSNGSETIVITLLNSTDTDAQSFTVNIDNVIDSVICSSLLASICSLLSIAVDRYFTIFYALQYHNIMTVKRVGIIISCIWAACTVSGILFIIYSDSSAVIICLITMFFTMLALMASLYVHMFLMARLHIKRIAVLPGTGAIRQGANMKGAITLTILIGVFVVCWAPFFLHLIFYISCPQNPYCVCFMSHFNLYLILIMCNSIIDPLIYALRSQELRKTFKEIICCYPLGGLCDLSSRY
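System – human MC4R-expressing U2OS cells · Also added – Melanotan II · Dosing – one concentration, 6.5 µM nominal · Timing – 30-min compound, 1-h challenge, 1-h detection, room temperature · Measured by – Eu-cAMP/anti-cAMP TR-FRET, emission 671 nm · Replicates – singlicate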
MC4R ag barr: activates human MC4R beta-arrestin recruitment | activation, % at 8.9 µM | 360,000 tested, 0.98% active | U2OS MC4R beta-arrestin complementation, luminescence; percent of melanotan II response, DMSO zero | P32245 | AID 540308;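 active = activation above a per-plate cutoff, the mean activation of sample wells on that plate plus 3 SD, cut at about 8% in these data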
U2OS cAMP counter: nonselective cAMP signaling inhibitor, MC4R antagonist counter-screen | inhibition, % at 6.5 µM | 1,600 tested, 26% active | shares compounds with MC4R antag cAMP | AID 602193 | parental U2OS, forskolin cAMP, LANCE TR-FRET;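 active = mean inhibition over triplicates above the low-control well mean plus 3 SD, set per campaign, cut at about 13% in these data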;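 also: signal is single emission at 671 nm which falls as cellular cAMP rises; 0% = forskolin-stimulated wells and 100% = buffer without forskolin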
MC4R cAMP antag: human MC4R cAMP antagonism confirmation; shares compounds with MC4R antag cAMP; MC4R-expressing cells, MTII-stimulated cAMP, TR-FRET; inhibition, % at 6.5 µM; 1,600 tested, 27% active; AID 602195; in the data active = inhibition above about 29%;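 also: 0% = agonist stimulated wells alone and 100% = agonist stimulated wells plus saturating reference antagonist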
An asterisk follows results filed as active.

`CC1(C)N=C(N)N=C(N)N1c1ccccc1` gave MsrA act -1.2, MsrA inh 0.6, MC4R antag cAMP -0.8 and MC4R ag barr -1.2.
`CCOC(=O)c1c(NC(=O)c2c(C(=O)O)cccc2[N+](=O)[O-])sc2c1CCCC2` gave MsrA act -3.4, MsrA inh 2.3, MC4R antag cAMP 26.5 and MC4R ag barr 0.1.
`CCOC(=O)c1ccc(NC(=O)NCc2ccccc2OC)cc1` gave MsrA act -2.0, MsrA inh -0.6, MC4R antag cAMP 30.4*, MC4R ag barr -0.8, U2OS cAMP counter 1.7 and MC4R cAMP antag 4.0.
For CCOC(=O)C1=C(C)NC(C)=C(C(=O)OCC)C1c1cc2ccc(C)cc2[nH]c1=O the results were MsrA act -3.0, MsrA inh 2.3, MC4R antag cAMP -2.4 and MC4R ag barr -1.1.
CC(=O)NS(=O)(=O)c1ccc(N=c2ssc3c2-c2cc(C)c(C)cc2NC3(C)C)cc1 was read as MsrA act -1.9, MsrA inh 1.1, MC4R antag cAMP 30.8*, MC4R ag barr -1.9, U2OS cAMP counter 2.7 and MC4R cAMP antag 16.0.
For CCn1c(O)c(N=NC(=O)CNc2ccc(C)cc2)c2ccccc21 the results were MsrA act -5.2, MsrA inh 2.2, MC4R antag cAMP 5.8 and MC4R ag barr -0.2.
For O=C(CS(=O)c1ccc(C(F)(F)F)cc1[N+](=O)[O-])Oc1ccccc1 (stereo not drawn) the results were MsrA act 0.8, MsrA inh 0.8, MC4R antag cAMP 49.2*, MC4R ag barr 3.3, U2OS cAMP counter 13.0 and MC4R cAMP antag 33.9*.
`CN(C)c1nc(N(C)C)nc(N(C#N)CN2C(=O)c3ccccc3S2(=O)=O)n1` gave MsrA act -2.7, MsrA inh 1.5, MC4R antag cAMP 8.8 and MC4R ag barr -1.6.
`COc1ccc([N+](=O)[O-])c(C=CC(=O)c2ccccn2)c1` gave MsrA act -2.0, MsrA inh 1.3, MC4R antag cAMP 29.8*, MC4R ag barr -0.2, U2OS cAMP counter -0.9 and MC4R cAMP antag 13.5.
`COc1cccc(N=Nc2c(N)[nH][nH]c2=O)c1` gave MsrA act -1.9, MsrA inh 1.8, MC4R antag cAMP -26.4 and MC4R ag barr -1.7.
`COc1ccc(NC(=O)c2cc3sccc3n2Cc2ccc(F)cc2)cc1OC` gave MsrA act -0.8, MsrA inh 1.4, MC4R antag cAMP 2.5 and MC4R ag barr -0.6.
O=C(/C=C/c1ccc(S(=O)(=O)NCc2ccco2)cc1)N1CCN(c2ccccc2)CC1 was read as MsrA act -1.1, MsrA inh -0.9, MC4R antag cAMP 30.6*, MC4R ag barr 0.7, U2OS cAMP counter 1.4 and MC4R cAMP antag -4.0.
Screening Cc1ccc2nc(N(CCCN(C)C)C(=O)CCc3ccccc3)sc2c1 returned MsrA act -2.6, MsrA inh -1.8, MC4R antag cAMP -3.1 and MC4R ag barr 0.0.
CCOC(=O)c1sc(NC(=O)c2ccc(S(=O)(=O)N3CCCCCC3)cc2)nc1-c1ccccc1 was read as MsrA act 1.2, MsrA inh 0.1, MC4R antag cAMP 32.4*, MC4R ag barr -0.9, U2OS cAMP counter -5.6 and MC4R cAMP antag 0.4.
For COc1ccc(-c2csc(NC(=O)c3cccc(N4C(=O)CCC4=O)c3)n2)cc1C the results were MsrA act -3.5, MsrA inh -0.4, MC4R antag cAMP 58.3*, MC4R ag barr -0.4, U2OS cAMP counter 17.9* and MC4R cAMP antag 33.5*.
CCc1ccccc1S(=O)(=O)Cc1ccc(C(=O)NCC2CCCO2)o1 (stereo not drawn) was read as MsrA act -11.0, MsrA inh 1.3, MC4R antag cAMP 1.1 and MC4R ag barr 0.2.
For CCN(CC)C(=O)C(C)N(C#N)c1nc(Cl)nc(N(C)C)n1 (stereo not drawn) the results were MsrA act -2.5, MsrA inh 0.2, MC4R antag cAMP 43.4*, MC4R ag barr -2.2, U2OS cAMP counter 10.8 and MC4R cAMP antag 28.0.
COc1ccc(-c2nnc3sc(COc4ccccc4)nn23)cc1 was read as MsrA act -1.1, MsrA inh 0.5, MC4R antag cAMP 3.5 and MC4R ag barr 1.1.
Screening COc1ccc(CN2CCN(S(=O)(=O)c3ccc(NC(C)=O)cc3)CC2)c(OC)c1OC returned MsrA act -1.2, MsrA inh 0.0, MC4R antag cAMP 30.7*, MC4R ag barr 1.4, U2OS cAMP counter 0.5 and MC4R cAMP antag 8.7.
For O=C(NCc1ccncc1)c1cc(C(=O)C2CCCCC2)c[nH]1 the results were MsrA act -3.1, MsrA inh -0.6, MC4R antag cAMP 30.3*, MC4R ag barr -0.9, U2OS cAMP counter 4.0 and MC4R cAMP antag -7.0.
`CCc1nnc(NS(=O)(=O)c2ccc(N/C=C\C(=O)c3cccc(OC)c3)cc2)s1` gave MsrA act -2.0, MsrA inh 1.9, MC4R antag cAMP 33.8*, MC4R ag barr -2.0, U2OS cAMP counter 1.7 and MC4R cAMP antag 9.1.
For Cc1ccc(C(=O)C(C)OC(=O)c2cc3cc([N+](=O)[O-])ccc3oc2=O)cc1 (stereo not drawn) the results were MsrA act -4.9, MsrA inh 1.1, MC4R antag cAMP 33.4*, MC4R ag barr -3.3, U2OS cAMP counter 7.8 and MC4R cAMP antag 13.5.
For O=C(N[C@H]1C/C=C\C[C@H](CC(=O)N(CCO)Cc2ccccc2)C(=O)NC[C@H](c2ccccc2)OC1=O)OCC1c2ccccc2-c2ccccc21 the results were MsrA act -1.1, MC4R antag cAMP 31.9*, MC4R ag barr -0.5, U2OS cAMP counter 4.4 and MC4R cAMP antag -5.7.
COc1cc(OC)cc(C(=O)Nc2ccccc2-c2nnn(CC(=O)Nc3cc(C)on3)n2)c1 was read as MsrA act -1.2, MsrA inh -0.5, MC4R antag cAMP 29.9*, MC4R ag barr 8.8*, U2OS cAMP counter 5.9 and MC4R cAMP antag 14.2.
`COc1ccccc1CNC(=O)[C@H](CCSC)NC(=O)[C@@H]1Cc2ccccc2CN1` gave MsrA act -3.8, MsrA inh -0.7, MC4R antag cAMP 14.6 and MC4R ag barr -0.7.
CCc1ccc2nc(N(CCN(C)C)C(=O)/C=C/c3cccs3)sc2c1 was read as MsrA act -1.9, MC4R antag cAMP 6.9 and MC4R ag barr 0.2.
`Cc1ccc(NC(=O)C2(C)CCN2Cc2csc3ccccc23)cc1` (stereo not drawn) gave MsrA act -1.9, MsrA inh 0.6, MC4R antag cAMP 13.7 and MC4R ag barr -1.7.
N#CCCN(C(=O)COC(=O)c1cc(S(=O)(=O)N2CCOCC2)ccc1Cl)c1ccc(F)cc1 was read as MsrA act -3.0, MsrA inh -0.5, MC4R antag cAMP 9.3 and MC4R ag barr -2.0.
Screening O=C1OC(c2ccccc2)=NC12CC2c1ccc(Cl)cc1 (stereo not drawn) returned MsrA act -8.8, MsrA inh -0.2, MC4R antag cAMP 28.7*, MC4R ag barr -0.5, U2OS cAMP counter -0.1 and MC4R cAMP antag 3.9.

Screens deposited in PubChem BioAssay by The Scripps Research Institute Molecular Screening Center.
